Calls of active or inactive are those of the source.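 How the source made its calls: active means IC50 at or below 10 µM; inactive means IC50 above 10 µM.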
What follows are compounds tested against HCV core protein (core106) dimerization (assay: HCV core106 dimer disruption potency, late-stage follow-up, biochemical, AlphaScreen luminescence, powder samples (AID 651577)). Conditions: AlphaScreen GST-/Flag-core106 dimerization.
How it was run: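 Assay system: HCV core106 protein domain, GST-tagged and Flag-tagged forms / Amount: 150 nM GST-core106 plus 150 nM Flag-core106 / Signal: AlphaScreen bead-proximity luminescence / Replicates: triplicate wells per concentration / Incubation: 1 h protein preincubation, 1 h per bead addition / Probe or stimulus: Anti-Flag acceptor and glutathione donor beads, 20 µg/mL each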

IC50, active:
Cc1ccc(Cc2c(C)nc3nc(SCC(=O)NCCN4CCN(S(=O)(=O)c5ccccc5)CC4)nn3c2C)cc1 10200 nM, Cc1ccc(Cc2c(C)nc3nc(SCC(=O)NCCN4CCCN(S(=O)(=O)c5ccc(C)cc5)CC4)nn3c2C)cc1 2600 nM, Cc1ccc(Cc2c(C)nc3nc(SCC(=O)NCCN4CCNCC4)nn3c2C)cc1 8400 nM, Cc1ccc(Cc2c(CCc3ccccc3)nc3nc(SC(Cc4ccccc4)C(=O)NCCN4CCOCC4)nn3c2C)cc1 (centres undefined) 9900 nM, Cc1ccc(Cc2c(C)nc3nc(SCC(=O)NCCN4CCCCCC4)nn3c2C)cc1 1900 nM, Cc1ccc(Cc2c(C)nc3nc(SCC(=O)NCCN4CCCN(S(=O)(=O)c5ccccc5)CC4)nn3c2C)cc1 1600 nM, Cc1ccc(Cc2c(C)nc3nc(SCC(=O)NCCN4CCCN(S(C)(=O)=O)CC4)nn3c2C)cc1 510 nM, Cc1ccc(Cc2c(C)nc3nc(SCC(=O)NCCN4CCOCC4)nn3c2C)cc1 1000 nM

IC50, inactive:
Cc1ccc(Cc2c(C)nc3nc(SCC(=O)NCCN4CCN(CCc5ccccc5)CC4)nn3c2C)cc1, Cc1ccc(Cc2c(C)nc3nc(SCC(=O)NCCN4CCCCC4)nn3c2C)cc1, Cc1ccc(Cc2c(C)nc3nc(SCC(=O)NCCN4CCN(Cc5ccc(F)cc5)CC4)nn3c2C)cc1, Cc1ccc(Cc2c(C)nc3nc(SCC(=O)NCCN4CCN(C(=O)OC(C)(C)C)CC4)nn3c2C)cc1, Cc1ccc(Cc2c(C)nc3nc(SCC(=O)NCCN4CCN(Cc5ccccc5)CC4)nn3c2C)cc1, Cc1ccc(Cc2c(C)nc3nc(SCC(=O)NCCN4CCN(Cc5ccc(Cl)cc5)CC4)nn3c2C)cc1

— PubChem BioAssay AID651577 (The Scripps Research Institute Molecular Screening Center, 2012)
